# Test results from ChEMBL document CHEMBL1671862, “Impact of nucleoside reverse transcriptase inhibitors on mitochondrial DNA and RNA in human skeletal muscle cells” (Antimicrob Agents Chemother, 2008).
# How the values were obtained:
# Type in all cases: tissue-based, Muscle tissue
# [1] = Cytotoxicity against human skeletal muscle Myoblast assessed as decrease in mitochondrial DNA on day 2 by RT-PCR relative to untreated control
# Outline: (§1)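 Myoblasts were treated from 20-30% confluence with NRTIs at plasma Cmax levels (ddI 11.8, d4T 3.6, AZT 7.1, 3TC 8.3, ABV 3.0 μmol), singly or combined. Medium was changed every 2 days at 37°C, 5% CO2, and cells were harvested on day 2 or 5. mtDNA and nDNA were measured by LightCycler real-time PCR in duplicate. The mtDNA:nDNA ratio is expressed relative to untreated cells. Five repeats.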
# [2] = Cytotoxicity against human skeletal muscle Myoblast assessed as change in Tfam mitochondrial RNA level on day 2 by RT-PCR relative to untreated control
# Outline: (§2)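 Proliferating human skeletal muscle myoblasts were treated from 20-30% confluence in growth medium, with NRTIs dissolved in sterile water. Doses were plasma Cmax levels (ddI 11.8, d4T 3.6, AZT 7.1, 3TC 8.3, ABV 3.0 μmol), given singly or as combinations. Controls got medium only, and medium was renewed every 2 days at 37°C, 5% CO2. Real-time RT-PCR copies were normalized to G6PDH and expressed relative to untreated cells. Five repeats.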
# [3] = Cytotoxicity against human skeletal muscle Myotube assessed as decrease in MTCYB mitochondrial RNA level on day 5 by RT-PCR relative to untreated control
# Outline: (§3)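 Myoblasts at 70-80% confluence were differentiated into myotubes for 72 h in alpha-MEM with 10% FCS and penicillin/streptomycin. They were then treated with NRTIs at plasma Cmax levels (ddI 11.8, d4T 3.6, AZT 7.1, 3TC 8.3, ABV 3.0 μmol) for 5 days at 37°C, 5% CO2, with medium renewed every 2 days. mtDNA:nDNA, or RNA:G6PDH copies by real-time PCR, is expressed relative to untreated cells. Five repeats.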
# [4] = Cytotoxicity against human skeletal muscle Myoblast assessed as change in MTCYB mitochondrial RNA level on day 2 by RT-PCR relative to untreated control; outline: as §2
# [5] = Cytotoxicity against human skeletal muscle Myoblast assessed as change in POLG mitochondrial RNA level on day 5 by RT-PCR relative to untreated control; outline: as §2
# [6] = Cytotoxicity against human skeletal muscle Myoblast assessed as change in POLG mitochondrial RNA level on day 2 by RT-PCR relative to untreated control; outline: as §2
# [7] = Cytotoxicity against human skeletal muscle Myotube at 100 uL on day 5 by WST-1 assay
# Outline: (§4)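 After 5 days of NRTI treatment at Cmax levels, 100 μl WST-1 reagent was added per well and incubated 1 h at 37°C, 5% CO2. Supernatant absorbance was read at 450 nm in duplicate. Results are the ratio of treated to untreated wells, run in triplicate.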
# [8] = Cytotoxicity against human skeletal muscle Myotube assessed as decrease in mitochondrial DNA on day 5 by RT-PCR relative to untreated control; outline: as §3
# [9] = Cytotoxicity against human skeletal muscle Myoblast assessed as decrease in mitochondrial DNA on day 5 by RT-PCR relative to untreated control; outline: as §1
# [10] = Cytotoxicity against human skeletal muscle Myotube assessed as change in POLG mitochondrial RNA level on day 5 by RT-PCR relative to untreated control; outline: as §3
# [11] = Cytotoxicity against human skeletal muscle Myoblast assessed as decrease in MTCYB mitochondrial RNA level on day 5 by RT-PCR relative to untreated control; outline: as §2
# [12] = Cytotoxicity against human skeletal muscle Myoblast assessed as change in Tfam mitochondrial RNA level on day 5 by RT-PCR relative to untreated control; outline: as §2
# [13] = Cytotoxicity against human skeletal muscle Myoblast at 100 uL on day 5 by WST-1 assay; outline: as §4
# [14] = Cytotoxicity against human skeletal muscle Myoblast assessed as change in MTCO3 mitochondrial RNA level on day 2 by RT-PCR relative to untreated control; outline: as §2
# [15] = Cytotoxicity against human skeletal muscle Myotube assessed as change in Tfam mitochondrial RNA level on day 5 by RT-PCR relative to untreated control; outline: as §3
# [16] = Cytotoxicity against human skeletal muscle Myoblast assessed as increase in mitochondrial DNA on day 5 by RT-PCR relative to untreated control; outline: as §1
# [17] = Cytotoxicity against human skeletal muscle Myoblast assessed as increase in mitochondrial DNA on day 2 by RT-PCR relative to untreated control; outline: as §1
# [18] = Cytotoxicity against human skeletal muscle Myotube assessed as decrease in MTCO3 mitochondrial RNA level on day 5 by RT-PCR relative to untreated control; outline: as §3
SMILES,Ratio [1],Activity [2],Ratio [3],Activity [4],Activity [5],Activity [6],Activity [7],Ratio [8],Ratio [9],Activity [10],Ratio [11],Activity [12],Activity [13],Activity [14],Activity [15],Ratio [16],Ratio [17],Ratio [18]
O=c1[nH]cnc2c1ncn2[C@H]1CC[C@@H](CO)O1 [DIDANOSINE],0.51,Non-toxic,0.66,Non-toxic,Non-toxic,Non-toxic,Non-toxic,0.5,0.22,Non-toxic,0.51,Non-toxic,Non-toxic,Non-toxic,Non-toxic,,,
Cc1cn([C@H]2C[C@H](N=[N+]=[N-])[C@@H](CO)O2)c(=O)[nH]c1=O [ZIDOVUDINE],,Non-toxic,,Non-toxic,Non-toxic,Non-toxic,Non-toxic,,,Non-toxic,,Non-toxic,Non-toxic,Non-toxic,Non-toxic,1.14,1.45,
Nc1nc(NC2CC2)c2ncn([C@H]3C=C[C@@H](CO)C3)c2n1.Nc1nc(NC2CC2)c2ncn([C@H]3C=C[C@@H](CO)C3)c2n1.O=S(=O)(O)O [ABACAVIR SULFATE],,Non-toxic,,Non-toxic,Non-toxic,Non-toxic,Non-toxic,,,Non-toxic,,Non-toxic,Non-toxic,Non-toxic,Non-toxic,1.07,1.19,
Cc1cn([C@H]2C=C[C@@H](CO)O2)c(=O)[nH]c1=O [STAVUDINE],,Non-toxic,,Non-toxic,Non-toxic,Non-toxic,Non-toxic,,,Non-toxic,,Non-toxic,Non-toxic,Non-toxic,Non-toxic,0.98,1.2,0.69
Nc1ccn([C@@H]2CS[C@H](CO)O2)c(=O)n1 [LAMIVUDINE],,Non-toxic,,Non-toxic,Non-toxic,Non-toxic,Non-toxic,,,Non-toxic,,Non-toxic,Non-toxic,Non-toxic,Non-toxic,0.94,1.16,
